The values below come from article PMC9214341 (Acta Pharmaceutica Sinica. B, 2021).

Assay [1] relates to tumor infiltrating immune cells. In words: Flow cytometry analysis of tumor-infiltrating immune cells. The class given is in vivo, BALB/c mice. The settings on record: CT26 tumor-bearing mice, 16 mg/kg daily, 5 days. In a few lines:
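Tumor-bearing mice (n = 5) got vehicle or test compound. Tumors were cut up and digested in RPMI 1640 with 0.1% type IV collagenase and 0.01% DNase I at 37 °C for 45 min, passed through a 70 μm strainer, and red cells lysed. Cells were Fc-blocked on ice for 15 min and surface-stained on ice for 30 min. MDSCs were scored as a proportion of CD45⁺ cells (mean ± SEM).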
A general note: A flow cytometer gives signals particle by particle.

Another assay relates to CT26 cells. In words: SRB cell proliferation assay, CT26. The format is cell-based, murine. The settings on record: gradient concentrations, 72 h.
The next assay deals with MC38 cells. In words: SRB cell proliferation assay, MC38. The settings on record: gradient concentrations, 72 h. The class given is cell-based, murine.

For the compound `O=C(/C=C/c1cccnc1)NCCCCC1CCN(C(=O)c2ccccc2)CC1` [FK866], the “infiltrating MDSCs in CT26 tumors” value in assay [1] was “did not affect”. Besides, the cell growth sensitivity entry with CT26 cells and in the assay with MC38 cells was “did not show the apparent growth dependency” throughout.
